We go through 2 molecules from ChEMBL document CHEMBL1135505, “Synthesis and pharmacology of benzoxazines as highly selective antagonists at M(4) muscarinic receptors” (J Med Chem, 2002).

Structures are written as SMILES.

Format in all cases: cell-based
The target of assay [1] is T1, Muscarinic acetylcholine receptor M2 (Homo sapiens, UniProt P08172).
T1 sequence (P08172 whole entry): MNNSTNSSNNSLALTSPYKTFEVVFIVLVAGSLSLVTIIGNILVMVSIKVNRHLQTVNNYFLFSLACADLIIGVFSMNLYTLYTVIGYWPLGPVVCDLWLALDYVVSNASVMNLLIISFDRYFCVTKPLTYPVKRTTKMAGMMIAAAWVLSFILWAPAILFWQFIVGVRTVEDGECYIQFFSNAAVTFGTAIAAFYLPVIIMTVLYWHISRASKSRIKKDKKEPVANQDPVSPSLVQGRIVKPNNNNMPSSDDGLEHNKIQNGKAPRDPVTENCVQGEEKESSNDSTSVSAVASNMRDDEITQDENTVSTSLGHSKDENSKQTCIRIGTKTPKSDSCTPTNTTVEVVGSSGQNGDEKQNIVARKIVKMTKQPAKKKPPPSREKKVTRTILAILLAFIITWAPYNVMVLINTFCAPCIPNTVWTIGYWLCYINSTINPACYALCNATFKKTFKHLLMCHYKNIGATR
The experiment in a line: Inhibition of [3H]-NMS binding to human muscarinic acetylcholine receptor M2 in transfected CHO cells. Put shortly:
(§1)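 Membranes from CHO-K1 cells expressing one human muscarinic subtype, harvested at 70-90% confluency. Incubated in 10 mM Na+/K+ PO4 pH 7.4 with 0.1 nM [3H]NMS and test compound for 120 min at 25 °C; atropine defined nonspecific binding. Filtration and scintillation counting. IC50 by logit fit, Ki by Cheng–Prusoff with KD (nM) M1 1.28, M2 0.85, M3 0.94, M4 3.10, M5 0.79. At least three tests, geometric mean.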

Assay [2] deals with T2, Muscarinic acetylcholine receptor M1 (Homo sapiens, UniProt P11229).
T2 sequence (P11229 whole entry): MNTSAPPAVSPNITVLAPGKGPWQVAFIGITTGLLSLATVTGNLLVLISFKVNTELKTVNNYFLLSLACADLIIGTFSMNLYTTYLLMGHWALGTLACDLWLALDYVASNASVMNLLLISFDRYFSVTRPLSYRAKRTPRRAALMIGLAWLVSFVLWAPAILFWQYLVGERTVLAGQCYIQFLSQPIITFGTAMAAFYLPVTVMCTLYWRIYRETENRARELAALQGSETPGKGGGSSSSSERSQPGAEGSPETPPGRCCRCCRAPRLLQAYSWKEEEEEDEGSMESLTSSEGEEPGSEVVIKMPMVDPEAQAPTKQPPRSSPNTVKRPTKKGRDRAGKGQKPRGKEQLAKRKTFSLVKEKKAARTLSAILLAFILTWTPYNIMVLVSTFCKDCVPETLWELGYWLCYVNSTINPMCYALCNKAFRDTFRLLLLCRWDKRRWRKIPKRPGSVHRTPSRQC
The experiment in a line: Inhibition of [3H]NMS binding to human muscarinic acetylcholine receptor M1 in transfected CHO cells. Put shortly: as §1

Assay [3] addresses T3, Muscarinic acetylcholine receptor M4 (Homo sapiens, UniProt P08173).
T3 sequence (P08173 whole entry): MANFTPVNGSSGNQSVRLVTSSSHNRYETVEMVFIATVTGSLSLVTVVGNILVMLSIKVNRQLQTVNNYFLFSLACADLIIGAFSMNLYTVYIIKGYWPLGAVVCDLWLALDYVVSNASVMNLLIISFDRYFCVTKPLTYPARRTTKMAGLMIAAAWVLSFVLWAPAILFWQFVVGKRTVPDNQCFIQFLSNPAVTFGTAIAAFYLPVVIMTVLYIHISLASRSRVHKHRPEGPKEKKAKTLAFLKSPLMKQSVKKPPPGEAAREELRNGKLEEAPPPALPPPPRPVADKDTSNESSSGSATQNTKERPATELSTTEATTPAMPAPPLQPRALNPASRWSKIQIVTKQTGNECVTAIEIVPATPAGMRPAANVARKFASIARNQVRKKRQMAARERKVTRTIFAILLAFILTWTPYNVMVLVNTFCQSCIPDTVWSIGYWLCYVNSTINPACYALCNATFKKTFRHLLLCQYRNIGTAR
Briefly: Inhibition of [3H]NMS binding to human muscarinic acetylcholine receptor M4 in transfected CHO cells. Put shortly:
as §1

The target of assay [4] is T4, Muscarinic acetylcholine receptor M5 (Homo sapiens, UniProt P08912).
T4 sequence (P08912 whole entry): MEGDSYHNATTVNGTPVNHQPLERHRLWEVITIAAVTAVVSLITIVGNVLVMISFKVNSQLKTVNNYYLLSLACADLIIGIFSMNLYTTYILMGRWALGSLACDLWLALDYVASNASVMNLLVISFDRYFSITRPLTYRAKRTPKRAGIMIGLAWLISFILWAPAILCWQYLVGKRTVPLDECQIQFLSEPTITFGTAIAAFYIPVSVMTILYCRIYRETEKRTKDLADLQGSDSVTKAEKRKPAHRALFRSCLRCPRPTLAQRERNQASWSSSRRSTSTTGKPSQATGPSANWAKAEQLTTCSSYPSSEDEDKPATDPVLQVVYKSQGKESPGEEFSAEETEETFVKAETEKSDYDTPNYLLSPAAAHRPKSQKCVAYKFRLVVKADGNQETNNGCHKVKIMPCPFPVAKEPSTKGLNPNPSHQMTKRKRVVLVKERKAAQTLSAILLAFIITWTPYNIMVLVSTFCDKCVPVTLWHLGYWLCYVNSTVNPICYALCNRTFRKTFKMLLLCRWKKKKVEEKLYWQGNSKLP
The experiment in a line: Inhibition of [3H]NMS binding to human muscarinic acetylcholine receptor M5 in transfected CHO cells. In a few lines:
as §1

In assay [5] the target is Muscarinic acetylcholine receptor M3 (Homo sapiens, UniProt P20309). Briefly: Inhibition of [3H]NMS binding to human muscarinic acetylcholine receptor M3 in transfected CHO cells. In a few lines: as §1
Muscarinic acetylcholine receptor M3, sequence (P20309 whole entry): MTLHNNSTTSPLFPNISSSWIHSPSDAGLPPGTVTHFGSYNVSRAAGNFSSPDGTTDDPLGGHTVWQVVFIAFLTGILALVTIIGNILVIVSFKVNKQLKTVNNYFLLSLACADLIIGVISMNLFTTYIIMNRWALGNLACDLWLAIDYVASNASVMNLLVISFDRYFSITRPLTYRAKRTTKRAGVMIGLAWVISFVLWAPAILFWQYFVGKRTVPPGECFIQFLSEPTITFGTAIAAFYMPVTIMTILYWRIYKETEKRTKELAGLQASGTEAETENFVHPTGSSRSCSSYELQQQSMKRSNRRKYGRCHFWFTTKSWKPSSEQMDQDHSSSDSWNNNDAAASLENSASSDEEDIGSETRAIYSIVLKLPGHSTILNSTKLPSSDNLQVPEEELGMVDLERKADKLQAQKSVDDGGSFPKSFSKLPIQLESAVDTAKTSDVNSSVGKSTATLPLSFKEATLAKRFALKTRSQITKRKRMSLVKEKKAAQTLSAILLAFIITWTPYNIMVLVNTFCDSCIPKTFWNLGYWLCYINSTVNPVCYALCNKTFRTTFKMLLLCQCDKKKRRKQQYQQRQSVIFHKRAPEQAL

As usually defined, the Ki is the dissociation constant of the complex between target and ligand, obtained from inhibition or displacement. Low readings indicate tighter binding, high ones weaker binding. Regarding `CCOC(=O)c1c(C)[nH]c2ccc3c(c12)CN1CCc2cc(Cl)ccc2C1O3` (stereo not given), the inhibition constant (Ki) in assay [1] was 3.24 µM; in assay [2], 5.13 µM; in assay [3] it was 0.363 µM; in assay [4] it was 5.37 µM; in assay [5], 2.75 µM.

For `CCCc1[nH]c2ccc3c(c2c1C(=O)OCC)CN1CCc2cc(SC)ccc2C1O3` (stereo not given), the Ki in assay [1] is 1.45 µM; in assay [2], 0.871 µM; in assay [3] it was 0.001 µM; in assay [4], 2.4 µM; in assay [5], 0.1 µM.
